Measurements: ChEMBL document CHEMBL1133501, “Conformationally constrained anesthetic steroids that modulate GABA(A) receptors” (J Med Chem, 2000)

How the values were obtained:
Mus musculus = test: Hypnotic dose required to cause a loss of righting reflex for a minimum period of 30 s in 50 percent of treated mice after intravenous administration.; format: functional
In short: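 Mice given steroid intravenously. The endpoint was loss of righting reflex lasting at least 30 s. The dose producing this in 50% of treated mice (HD50) was derived by probit analysis and expressed in µmol·kg-1.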

[1] = target: GABA-A receptor; anion channel; test: Inhibition of binding of tert-butyl bicyclophosphorothionate ([35 S]TBPS) at Gamma-aminobutyric acid A receptor from rat whole brain membranes; format: cell membranes, Membrane

| Structure (SMILES) | HD50 (Mus musculus) [µM/kg] | IC50 [1] [nM] |
| --- | --- | --- |
| C[C@]12CC[C@@H](O)C[C@@H]1CC[C@@H]1[C@@H]2CC[C@]2(C)[C@@H](C(=O)CO)CC[C@@H]12 | 18.5 | 192 |
| C[C@]12CC[C@@H](O)C[C@@H]1CC[C@@H]1[C@@H]2CC[C@@]2(C)[C@H]1CC[C@@]21CCO1 | 62.8 | 232 |
| C[C@]12CC[C@@H](O)C[C@H]1CC[C@@H]1[C@@H]2CC[C@@]2(C)[C@H]1C[C@@H]1O[C@@H]12 | 38 | 159 |
| C[C@]12CC[C@@H](O)C[C@@H]1CC[C@@H]1[C@@H]2CC[C@@]2(C)[C@H]1C[C@@H]1CO[C@@H]12 | 146.9 | 2530 |
| C[C@]12CC[C@@H](O)C[C@@H]1CC[C@@H]1[C@@H]2CC[C@]2(C)[C@@H]3O[C@@H]3C[C@@H]12 | 68.4 | 5350 |
| C[C@]12CC[C@@H](O)C[C@@H]1CC[C@@H]1[C@@H]2CC[C@@]2(C)[C@H]1C[C@@H]1O[C@@H]12 | 17.3 | 255 |
| C[C@]12CC[C@@H](O)C[C@@H]1CC[C@@H]1[C@@H]2CC[C@@]2(C)[C@H](C#N)CC[C@@H]12 | 114.9 | 1240 |
| C[C@]12CC[C@H]3[C@@H](CC[C@H]4CC(O)CC[C@@]43C)[C@@H]1CC(=O)C2 (stereo not given in full) | 134.7 | – |
| CO[C@H]1CC[C@H]2[C@@H]3CC[C@H]4C[C@H](O)CC[C@]4(C)[C@H]3CC[C@]12C | 23.1 | 210 |
| C[C@]12CC[C@@H](O)C[C@@H]1CC[C@@H]1[C@@H]2CC[C@@]2(C)[C@H]1CC[C@@]21CO1 | 19.8 | 55 |
| C[C@]12CC[C@@H](O)C[C@H]1CC[C@@H]1[C@@H]2CC[C@@]2(C)[C@H]1CC[C@@]21CO1 | 22.6 | 221 |
| CC(=O)[C@H]1CC[C@H]2[C@@H]3CC[C@H]4C[C@H](O)CC[C@]4(C)[C@H]3C(=O)C[C@]12C [ALFAXALONE] | 6.3 | – |
| C[C@]12CC[C@@H](O)C[C@@H]1CC[C@@H]1[C@@H]2CC[C@]2(C)[C@@H](O)CC[C@@H]12 [ANDROSTANDIOL] | 239.4 | 1870 |
| C[C@]12CC[C@@H](O)C[C@@H]1CC[C@@H]1[C@@H]2CC[C@]2(C)C(=O)CC[C@@H]12 [ANDROSTERONE] | 68.9 | 1370 |
| CC(=O)[C@H]1CC[C@H]2[C@@H]3CC[C@H]4C[C@H](O)CC[C@]4(C)[C@H]3CC[C@]12C [BREXANOLONE] | 10 | 155 |
| CC(=O)[C@H]1CC[C@H]2[C@@H]3CC[C@@H]4C[C@H](O)CC[C@]4(C)[C@H]3CC[C@]12C [ELTANOLONE] | 9.5 | 145 |
